Experiments:
Rattus norvegicus [1] = species: Rattus norvegicus; assay: Tissue distribution in rat heart after 30 minutes (n=3); format: ADME, organism-based; settings: in vivo, 0.5 h
Method in brief: (§1)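 Male Wistar rats (200-350 g) under ether, iv [125I]tracer (3-5 μCi in 0.1 mL 50% aqueous EtOH). At 5, 30, 60 or 180 min, blood taken by cardiac puncture and the rat killed by cardiectomy. Organs weighed and γ-counted against 1:100 dilutions of the injected dose; results in % injected dose/g, with range.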

Rattus norvegicus [2] = species: Rattus norvegicus; assay: Tissue distribution in rat heart after 5 minutes (n=3); format: ADME, organism-based; settings: in vivo
Method in brief: (§2)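 Male Wistar rats (200-350 g) under ether anesthesia; radiotracer (3-5 μCi in 0.1 mL 50% aqueous ethanol) given iv. At 5, 30, 60 and 180 min, blood was drawn by cardiac puncture and animals were killed by cardiectomy. Organs were weighed and γ-counted against a 1:100 dilution of the injected dose. Results are given as % injected dose/g tissue; ratios are taken between tissue levels.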

Rattus norvegicus [3] = species: Rattus norvegicus; assay: Tissue distribution in rat kidney after 180 minutes (n=3); format: ADME, organism-based; settings: in vivo, 3 h; method in brief: as §2
Rattus norvegicus [4] = species: Rattus norvegicus; assay: Tissue distribution in rat kidney after 60 minutes (n=3); format: ADME, organism-based; settings: in vivo, 1 h; method in brief: as §2
Rattus norvegicus [5] = species: Rattus norvegicus; assay: Tissue distribution in rat liver after 180 minutes (n=3); format: ADME, organism-based; settings: in vivo, 3 h; method in brief: as §1
Rattus norvegicus [6] = species: Rattus norvegicus; assay: Tissue distribution in rat lung after 30 minutes (n=3); format: ADME, organism-based; settings: in vivo, 0.5 h; method in brief: as §2
Rattus norvegicus [7] = species: Rattus norvegicus; assay: Tissue distribution in rat muscle after 30 minutes (n=3); format: ADME, organism-based; settings: in vivo, 0.5 h; method in brief: as §1
Rattus norvegicus [8] = species: Rattus norvegicus; assay: Tissue distribution in rat muscle after 5 minutes (n=3); format: ADME, organism-based; settings: in vivo; method in brief: as §2
Rattus norvegicus [9] = species: Rattus norvegicus; assay: Tissue distribution in rat spleen after 180 minutes (n=3); format: ADME, organism-based; settings: in vivo, 3 h; method in brief: as §2
Rattus norvegicus [10] = species: Rattus norvegicus; assay: Tissue distribution in rat thyroid after 180 minutes (n=3); format: ADME, organism-based, Thyroid gland; settings: in vivo, 3 h; method in brief: as §2
Rattus norvegicus [11] = species: Rattus norvegicus; assay: Tissue distribution in rat thyroid after 30 minutes (n=3); format: ADME, organism-based, Thyroid gland; settings: in vivo, 0.5 h; method in brief: as §2
Rattus norvegicus [12] = species: Rattus norvegicus; assay: Tissue distribution in rat thyroid after 5 minutes (n=3); format: ADME, organism-based, Thyroid gland; settings: in vivo; method in brief: as §1
Rattus norvegicus [13] = species: Rattus norvegicus; assay: Tissue distribution in rrat heart after 60 minutes (n=3); format: ADME, organism-based; settings: in vivo, 1 h; method in brief: as §2
Rattus norvegicus [14] = species: Rattus norvegicus; assay: Tissue distribution in rat blood after 180 minutes (n=3); format: ADME, organism-based; settings: in vivo, 3 h; method in brief: as §2
Rattus norvegicus [15] = species: Rattus norvegicus; assay: Tissue distribution in rat blood after 30 minutes (n=3); format: ADME, organism-based; settings: in vivo, 0.5 h; method in brief: as §2
Rattus norvegicus [16] = species: Rattus norvegicus; assay: Tissue distribution in rat blood after 5 minutes (n=3); format: ADME, organism-based; settings: in vivo; method in brief: as §2
Rattus norvegicus [17] = species: Rattus norvegicus; assay: Tissue distribution in rat brain after 60 minutes (n=3); format: ADME, organism-based; settings: in vivo, 1 h; method in brief: as §2
Rattus norvegicus [18] = species: Rattus norvegicus; assay: Effect of vesamicol on the accumulation in rat blood [0.05 (0.04-0.06)]; format: ADME, organism-based; settings: in vivo
Method in brief: (§3)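 Male Wistar rats (n = 4/group) given iv vehicle (100 μL 50% aqueous EtOH) or dl-vesamicol (1.01 μmol/kg); 15 min later iv radiotracer (2.0 μCi in 100 μL 50% aqueous EtOH); killed 30 min post-tracer. Blood by cardiac puncture, organs weighed and γ-counted vs 1:100 injected-dose dilution; % dose/g tissue (range); tissue/blood ratios.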

Rattus norvegicus [19] = species: Rattus norvegicus; assay: Tissue distribution in rat gonads after 60 minutes (n=3); format: ADME, organism-based, Gonad; settings: in vivo, 1 h; method in brief: as §1
Rattus norvegicus [20] = species: Rattus norvegicus; assay: Effect of vesamicol on the accumulation in rat heart [0.25 (0.21-0.30)]; format: ADME, organism-based; settings: in vivo
Method in brief: (§4)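 Male Wistar rats. Pretreatment at t = 0 was iv vehicle (50% aqueous EtOH) or iv dl-vesamicol (1.01 μmol/kg). At 15 min, iv [125I]tracer (2.0 μCi in 100 μL 50% aqueous EtOH) was given; rats were killed 30 min later. Tissues were weighed and γ-counted, and values expressed as % injected dose/g; n = 4 per group.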

Rattus norvegicus [21] = species: Rattus norvegicus; assay: Effect of vesamicol on the accumulation in rat kidney [1.76 (1.55-2.08)]; format: ADME, organism-based; settings: in vivo; method in brief: as §3
Rattus norvegicus [22] = species: Rattus norvegicus; assay: Effect of vesamicol on the accumulation in rat liver [2.01 (1.65-3.34)]; format: ADME, organism-based; settings: in vivo; method in brief: as §3
Rattus norvegicus [23] = species: Rattus norvegicus; assay: Regional kinetics in the rat brain cortex at 120 minutes; format: ADME, organism-based; settings: in vivo, 2 h
Method in brief: (§5)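 Male Wistar rats (n = 4 per time point) under ether received (+)-radiotracer iv (2 μCi in 100 μL 50% aqueous EtOH). They were killed at 30, 120 or 180 min. Brains were partially frozen and dissected into striatum, cerebellum, cortex and remainder. Regions were γ-counted against injected-dose dilutions and expressed as % injected dose/g tissue.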

Rattus norvegicus [24] = species: Rattus norvegicus; assay: Regional kinetics in the rat brain cortex at 180 minutes; format: ADME, organism-based; settings: in vivo, 3 h
Method in brief: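 Male Wistar rats under ether anaesthesia, iv (+)-[125I]tracer (2 μCi in 100 μL 50% aqueous EtOH); killed at 30, 120 or 180 min. Brains partially frozen and dissected into striatum, cerebellum, cortex and remainder, then counted for radioactivity. Results are % injected dose/g, calculated against counted dilutions of the injected dose.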

Rattus norvegicus [25] = species: Rattus norvegicus; assay: Regional kinetics in the remainder of rat brain at 120 minutes; format: ADME, organism-based; settings: in vivo, 2 h; method in brief: as §5
Rattus norvegicus [26] = species: Rattus norvegicus; assay: Effect of vesamicol on the accumulation in rat muscle [0.16 (0.15-0.20)]; format: ADME, organism-based, Muscle tissue; settings: in vivo; method in brief: as §4
Rattus norvegicus [27] = species: Rattus norvegicus; assay: Ratio of effect 4-aminobenzovesamicol on regional distribution between rat brain caudate and cerebellum; format: ADME, organism-based; settings: in vivo
Rattus norvegicus [28] = species: Rattus norvegicus; assay: Ratio of effect 4-aminobenzovesamicol on regional distribution between rat brain caudate and cortex; format: ADME, organism-based; settings: in vivo
Rattus norvegicus [29] = species: Rattus norvegicus; assay: Ratio of effect haloperidol on regional distribution between rat brain caudate and cerebellum; format: ADME, organism-based; settings: in vivo
Rattus norvegicus [30] = species: Rattus norvegicus; assay: Ratio of regional kinetics between rat brain caudate and cerebellum at 180 minutes; format: ADME, organism-based; settings: in vivo, 3 h
Method in brief: (§6)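 Male Wistar rats (n = 4/group) under ether anesthesia, iv (+)-[125I]MIBT (2 μCi in 100 μL 50% aqueous EtOH); killed at 30, 120, 180 min. Brains partially frozen, dissected into striatum, cerebellum, cortex and remainder; radioactivity counted, % dose/g vs injected-dose dilutions; caudate/cortex and caudate/cerebellum ratios.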

Rattus norvegicus [31] = species: Rattus norvegicus; assay: Ratio of regional kinetics between rat brain caudate and cerebellum at 30 minutes; format: ADME, organism-based; settings: in vivo, 0.5 h; method in brief: as §6
Rattus norvegicus [32] = species: Rattus norvegicus; assay: Ratio of regional kinetics between rat brain caudate and cortex at 120 minutes; format: ADME, organism-based; settings: in vivo, 2 h; method in brief: as §6
Rattus norvegicus [33] = species: Rattus norvegicus; assay: Effect of 4-aminobenzovesamicol on the regional distribution of compound in the rat brain cortex (n=4) [0.23 (0.19-0.25)]; format: ADME, organism-based; settings: in vivo
Rattus norvegicus [34] = species: Rattus norvegicus; assay: Effect of 4-aminobenzovesamicol on the regional distribution of compound in the remainder of rat brain (n=4) [0.21 (0.17-0.23)]; format: ADME, organism-based; settings: in vivo
Rattus norvegicus [35] = species: Rattus norvegicus; assay: Effect of haloperidol on the regional distribution of compound in the rat brain caudate-putamen (n=4) [0.75 (0.60-0.85)]; format: ADME, organism-based; settings: in vivo
Rattus norvegicus [36] = species: Rattus norvegicus; assay: Effect of haloperidol on the regional distribution of compound in the rat brain cortex (n=4) [0.32 (0.29-0.38)]; format: ADME, organism-based, Cerebral cortex; settings: in vivo
Rattus norvegicus [37] = species: Rattus norvegicus; assay: Effect of haloperidol on the regional distribution of compound in the rat cerebellum (n=4) [0.22 (0.18-0.24)]; format: ADME, organism-based; settings: in vivo
Rattus norvegicus [38] = species: Rattus norvegicus; assay: Ratio of regional kinetics between rat brain caudate and cortex at 30 minutes; format: ADME, organism-based; settings: in vivo, 0.5 h; method in brief: as §6
Rattus norvegicus [39] = species: Rattus norvegicus; assay: Ratio of tissue distribution between rat brain and blood after 30 min; format: ADME, organism-based; settings: 0.5 h
Method in brief: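 Male Wistar rats (200-350 g) under ether anesthesia, iv radiotracer (3-5 μCi in 0.1 mL 50% aqueous ethanol). At 5, 30, 60, 180 min blood taken by cardiac puncture, animal killed by cardiectomy; organs weighed, γ-counted against 1:100 injected-dose dilution; % injected dose/g tissue; brain/blood ratio.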

Rattus norvegicus [40] = species: Rattus norvegicus; assay: Ratio of tissue distribution between rat brain and blood after 60 min; format: ADME, organism-based; settings: 1 h; method in brief: as §2
Rattus norvegicus [41] = species: Rattus norvegicus; assay: Effect of 4-aminobenzovesamicol on the regional distribution of compound in the rat brain caudate-putamen (n=4) [0.40 (0.35-0.47)]; format: ADME, organism-based; settings: in vivo

## O[C@@H]1CCN(Cc2cccc([125I])c2)C[C@H]1N1CCC(c2ccccc2)CC1 (stereo in doubt; (+))
Rattus norvegicus [1]
  Dose/g: 0.26%
Rattus norvegicus [2]
  Dose/g: 1.14%
Rattus norvegicus [3]
  Dose/g: 0.5%
Rattus norvegicus [4]
  Dose/g: 0.87%
Rattus norvegicus [5]
  Dose/g: 1.18%
Rattus norvegicus [6]
  Dose/g: 1.21%
Rattus norvegicus [7]
  Dose/g: 0.16%
Rattus norvegicus [8]
  Dose/g: 0.34%
Rattus norvegicus [9]
  Dose/g: 0.44%
Rattus norvegicus [10]
  Dose/g: 13.13%
Rattus norvegicus [11]
  Dose/g: 2.33%
Rattus norvegicus [12]
  Dose/g: 1.6%
Rattus norvegicus [13]
  Dose/g: 0.15%
Rattus norvegicus [14]
  Dose/g: 0.07%
Rattus norvegicus [15]
  Dose/g: 0.12%
Rattus norvegicus [16]
  Dose/g: 0.24%
Rattus norvegicus [17]
  Dose/g: 0.27%
Rattus norvegicus [18]
  Dose/g: 0.05%
Rattus norvegicus [19]
  Dose/g: 0.17%
Rattus norvegicus [20]
  Dose/g: 0.24%
Rattus norvegicus [21]
  Dose/g: 0.91%
Rattus norvegicus [22]
  Dose/g: 1.93%
Rattus norvegicus [23]
  Dose/g: 0.4%
Rattus norvegicus [24]
  Dose/g: 0.25%
Rattus norvegicus [25]
  Dose/g: 0.4%
Rattus norvegicus [26]
  Dose/g: 0.13%
Rattus norvegicus [27]
  Ratio: 2.07
Rattus norvegicus [28]
  Ratio: 1.57
Rattus norvegicus [29]
  Ratio: 10.97
Rattus norvegicus [30]
  Ratio: 2.95
Rattus norvegicus [31]
  Ratio: 1.2
Rattus norvegicus [32]
  Ratio: 1.68
Rattus norvegicus [33]
  Dose/g: 0.15%
Rattus norvegicus [34]
  Dose/g: 0.15%
Rattus norvegicus [35]
  Dose/g: 0.99%
Rattus norvegicus [36]
  Dose/g: 0.21%
Rattus norvegicus [37]
  Dose/g: 0.09%
Rattus norvegicus [38]
  Ratio: 0.98
Rattus norvegicus [39]
  Ratio: 3.18
Rattus norvegicus [40]
  Ratio: 3.08
Rattus norvegicus [41]
  Dose/g: 0.23%
